A word on the Kd: it is a measure of binding affinity in units of concentration. Read a high Kd as a looser complex.

Assay [1] addresses S. cerevisiae β′-COP(1–814)/α-COP(642–818) dimer (S. cerevisiae) (UniProt P41811). Briefly: ITC. (In general: Isothermal titration calorimetry measures the heat released or taken up as one component is titrated into another.)
For assay [2], the target named is T1, α‐COP (Schizosaccharomyces pombe, UniProt Q96WV5, F197K/I192K/L181K/L185K/L196K).
T1 sequence (Q96WV5 1-327 L181K/L185K/I192K/L196K/F197K): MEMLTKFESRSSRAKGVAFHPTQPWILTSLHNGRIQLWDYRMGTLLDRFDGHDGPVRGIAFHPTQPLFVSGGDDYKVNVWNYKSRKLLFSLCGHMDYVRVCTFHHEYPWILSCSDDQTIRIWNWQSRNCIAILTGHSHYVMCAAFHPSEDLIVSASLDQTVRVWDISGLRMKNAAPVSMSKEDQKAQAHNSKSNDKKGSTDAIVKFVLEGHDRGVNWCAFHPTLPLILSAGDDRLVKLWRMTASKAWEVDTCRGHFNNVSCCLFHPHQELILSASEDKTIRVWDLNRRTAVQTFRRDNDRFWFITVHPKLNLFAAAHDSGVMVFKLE
Kind of assay: Isothermal calorimetry. The class given is binding, S. pombe. The following applies: from ITC Kd values for α‐COP and β′‐COP. In short, it runs like this:
(§1)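 Synthetic peptides and protein were dialysed overnight into the same 20 mM Tris–HCl pH 7.5, 150 mM NaCl. α-COP target: quintuple-mutant S. pombe α-COP(1–327), His-Smt3-tagged, E. coli-expressed, tag cleaved. β′-COP target: S. cerevisiae β′-COP(1–814)/α-COP C-terminal fragment dimer from Hi-5 insect cells. Ratios are taken from the Kd values.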

Assay [3] addresses T2, β′‐COP (Saccharomyces cerevisiae, UniProt P41811).
T2 sequence (P41811 1-814): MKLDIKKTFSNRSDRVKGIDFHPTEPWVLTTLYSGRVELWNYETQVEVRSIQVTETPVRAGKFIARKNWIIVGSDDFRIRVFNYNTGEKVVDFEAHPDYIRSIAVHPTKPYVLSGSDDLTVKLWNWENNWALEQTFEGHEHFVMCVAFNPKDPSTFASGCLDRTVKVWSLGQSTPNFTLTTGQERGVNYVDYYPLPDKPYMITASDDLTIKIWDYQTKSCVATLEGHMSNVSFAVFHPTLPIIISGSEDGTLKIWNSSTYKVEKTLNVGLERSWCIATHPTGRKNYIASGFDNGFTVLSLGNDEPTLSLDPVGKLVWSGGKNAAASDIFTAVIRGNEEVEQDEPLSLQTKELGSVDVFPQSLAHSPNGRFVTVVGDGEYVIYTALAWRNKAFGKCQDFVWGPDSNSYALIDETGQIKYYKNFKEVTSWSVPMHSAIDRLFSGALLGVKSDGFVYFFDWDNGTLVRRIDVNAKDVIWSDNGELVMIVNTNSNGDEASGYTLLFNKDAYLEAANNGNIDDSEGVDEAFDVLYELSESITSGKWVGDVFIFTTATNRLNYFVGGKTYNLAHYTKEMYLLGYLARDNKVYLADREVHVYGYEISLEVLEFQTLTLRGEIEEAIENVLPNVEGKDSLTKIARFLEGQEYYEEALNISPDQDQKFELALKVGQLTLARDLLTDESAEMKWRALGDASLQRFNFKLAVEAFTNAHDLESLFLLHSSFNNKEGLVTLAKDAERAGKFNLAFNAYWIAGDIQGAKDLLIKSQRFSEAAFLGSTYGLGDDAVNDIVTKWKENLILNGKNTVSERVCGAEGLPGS
T2 sequence (P53622 642-818 partner limits assumed): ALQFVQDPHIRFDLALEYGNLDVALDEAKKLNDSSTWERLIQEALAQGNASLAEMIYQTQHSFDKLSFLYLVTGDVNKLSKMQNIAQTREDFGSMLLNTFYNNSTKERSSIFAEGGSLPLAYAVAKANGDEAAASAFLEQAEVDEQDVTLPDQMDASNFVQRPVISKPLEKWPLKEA
Kind of assay: Isothermal calorimetry. The class given is binding, S. cerevisiae. The following applies: ITC; relative to TFKKTN (yWbp1) peptide. In short, it runs like this:
as §1

Assay [4] concerns the target T3, S. cerevisiae β′-COP(1–814)/α-COP(642–818) dimer (S. cerevisiae, UniProt P41811 1-814; P53622 642-818).
T3 sequence (looked up) 1: T2 sequence (P41811 1-814)
T3 sequence (looked up) 2: T2 sequence (P53622 642-818 partner limits assumed)
Briefly: ITC.

The target in assay [5] is T4, S. cerevisiae β′-COP N-terminal β-propeller domain (residues 1–301) (S. cerevisiae, UniProt P41811 1-301).
T4 sequence (looked up): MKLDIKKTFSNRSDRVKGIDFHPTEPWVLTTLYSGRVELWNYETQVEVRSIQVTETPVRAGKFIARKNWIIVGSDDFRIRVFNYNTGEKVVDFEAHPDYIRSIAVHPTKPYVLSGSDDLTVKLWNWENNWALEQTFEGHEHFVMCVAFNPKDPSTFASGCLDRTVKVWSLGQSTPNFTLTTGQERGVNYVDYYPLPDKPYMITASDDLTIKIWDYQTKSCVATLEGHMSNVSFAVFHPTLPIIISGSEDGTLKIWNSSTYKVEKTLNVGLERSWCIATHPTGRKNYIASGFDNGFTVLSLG
Kind of assay: crystal structure.

In assay [6] the target is T5, S. cerevisiae α-COP(1–818)/β′-COP(651–814) dimer (S. cerevisiae, UniProt P53622 1-818; P41811 651-814).
T5 sequence (looked up) 1: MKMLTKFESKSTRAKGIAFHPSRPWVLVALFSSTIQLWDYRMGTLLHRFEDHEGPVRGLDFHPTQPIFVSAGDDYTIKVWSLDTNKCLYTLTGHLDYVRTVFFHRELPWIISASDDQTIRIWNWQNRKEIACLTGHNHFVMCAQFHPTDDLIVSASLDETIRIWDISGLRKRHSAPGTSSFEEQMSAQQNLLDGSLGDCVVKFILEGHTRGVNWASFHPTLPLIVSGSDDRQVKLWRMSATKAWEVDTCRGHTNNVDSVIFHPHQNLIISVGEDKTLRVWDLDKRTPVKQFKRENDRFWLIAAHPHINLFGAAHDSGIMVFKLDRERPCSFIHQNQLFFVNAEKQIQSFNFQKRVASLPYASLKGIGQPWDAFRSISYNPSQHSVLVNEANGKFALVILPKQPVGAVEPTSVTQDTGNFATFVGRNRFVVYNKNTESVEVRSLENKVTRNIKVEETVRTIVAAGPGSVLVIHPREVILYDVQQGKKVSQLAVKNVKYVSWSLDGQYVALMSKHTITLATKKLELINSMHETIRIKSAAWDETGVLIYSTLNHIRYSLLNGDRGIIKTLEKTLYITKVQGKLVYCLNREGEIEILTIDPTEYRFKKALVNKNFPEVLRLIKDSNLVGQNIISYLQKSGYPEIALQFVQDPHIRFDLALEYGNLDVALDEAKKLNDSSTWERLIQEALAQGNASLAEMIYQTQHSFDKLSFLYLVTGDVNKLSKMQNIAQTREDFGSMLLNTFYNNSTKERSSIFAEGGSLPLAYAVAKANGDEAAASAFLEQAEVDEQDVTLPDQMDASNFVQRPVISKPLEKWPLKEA
T5 sequence (looked up) 2: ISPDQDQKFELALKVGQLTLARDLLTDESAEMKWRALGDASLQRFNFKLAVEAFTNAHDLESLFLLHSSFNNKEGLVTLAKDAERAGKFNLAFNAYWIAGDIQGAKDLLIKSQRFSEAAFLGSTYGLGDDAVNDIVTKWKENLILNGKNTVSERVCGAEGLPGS
Kind of assay: pull-down.

The target in assay [7] is T3, S. cerevisiae …. Kind of assay: pull-down.

Consider yeast Wbp1 variant peptide TFKKSN, for which the fold tighter binding than KKTN in assay [1] worked out at 1.8 fold.

As for TFKKSN, in assay [2], the “ratio of affinities of α‐COP and β′‐COP: factor by which the motif favours α‐COP” value worked out at 2.2. Besides, the “binds more tightly than KKTN to β′‐COP by a factor” value in assay [3] was determined as 1.8 fold. In assay [4], IKTKLL [Emp47p peptide IKTKLL] had a Kd of 22.5 µM. For the molecule FEKVHVQ [porcine epidemic diarrhoea virus spike protein peptide FEKVHVQ], the binding result in assay [5] is recorded as “binds”. As for KYKSRRSFIDEKKMP (domain or fragment, adenovirus, UniProt P68978 145-159, looked up) [GST fused to the cytoplasmic region of adenoviral E19 protein (KKxx motif)], the binding result in assay [6] and in assay [7] was “binds” in each case. For the molecule RIRQEIIKTKLL (domain or fragment, yeast, UniProt P43555 434-445, looked up) [GST fused to the cytoplasmic region of Emp47p (KxKxx motif)], the binding result in assay [6] and in assay [7] was “binds” each time.

On to PEKPHSD [Insig-1 peptide PEKPHSD], for which the binding result in assay [4] and in assay [5] was “binds” in each case.

TFKKTN [yeast Wbp1 peptide TFKKTN]: binding in assay [4] was put at a Kd of 171 µM. Turning to AEKSHQE [Insig-2 peptide AEKSHQE], the binding result in assay [4] and in assay [5] was “binds” throughout.

As to EKEKSD [human Wbp1 (OST48) peptide EKEKSD], in assay [4], the Kd stood at 3.4 µM. In the case of RHLKSFFEAKKLV (domain or fragment, UniProt Q9BVK6 223-235, looked up) [GST fused to the cytoplasmic region of p25 (KKxx motif)], the binding result in assay [6] and in assay [7] was “binds” throughout. Molecule GARKLD [Scyl1 peptide GARKLD] gave a Kd in assay [4] of 20.4 µM. The molecule RRSFIDEKKMP [adenoviral E19 protein peptide RRSFIDEKKMP] yielded a Kd in assay [4] of 49 µM. The same measure, in the same setting: for FEAKKLV [p25 peptide FEAKKLV] the value was 27.7 µM.

The record behind these values is PMC3616288 (The EMBO Journal, 2013).
